ChEMBL document CHEMBL1137722, “Synthesis and pharmacological evaluation of a novel series of 5-(substituted)aryl-3-(3-coumarinyl)-1-phenyl-2-pyrazolines as novel anti-inflammatory and analgesic agents” (Eur J Med Chem, 2009)

Legend:
Rattus norvegicus [1] = assay: Antiinflammatory activity in albino rat chronic arthritis model assessed as inhibition of Freund's adjuvant-induced paw edema at 200 mg/kg, po administered on day 16 to 19 post Freund's adjuvant challenge measured on day 19 relative to control; format: functional
In short: (§1)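 Male albino rats (150–230 g) received 0.1 ml heat-killed M. tuberculosis (Freund's complete adjuvant) into the left hind footpad on day 1. Rats with developed arthritis on day 15 were split into groups of six. Dosing was oral, days 16–19, with 1 ml 0.5% sodium CMC as control. Paw volume, body weight and secondary lesions were recorded daily. % inhibition was calculated from day 15, n=6.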

Mus musculus [2] = assay: Analgesic activity in albino mouse assessed as protection against glacial acetic acid-induced writhing response at 200 mg/kg, po pretreated 0.5 hrs before glacial acetic acid challenge measured for 15 mins; format: functional
In short: (§2)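 Albino mice of either sex (20–25 g). Mice were pre-screened the day before for writhing, and only responders were used. Compound was given orally as a suspension in 0.5% sodium CMC 30 min before glacial acetic acid challenge. Stretching episodes were counted for 15 min. Results are the group mean, n=6, with % protection against control.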

Rattus norvegicus [3] = assay: Antipyretic activity in yeast-induced pyrexia albino rat model assessed as mean rectal temperature at 200 mg/kg, po administered 30 mins after 18 hrs of yeast challenge measured after 2 hrs postdosing (Rvb=39.2 degC); format: functional
Rattus norvegicus [4] = assay: Antiinflammatory activity in albino rat acute inflammatory model assessed as inhibition of carrageenan-induced paw edema at 200 mg/kg, po dosed 1 hr before carrageenan challenge measured after 4 hrs relative to control; format: functional
In short: (§3)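 Male albino rats (170–220 g), fasted at least 12 h with water available, groups of six. Oral dosing with 0.5% sodium CMC vehicle control. One hour later, 0.05 ml of 1% carrageenan was injected subplantar into the left hind paw. Paw volume was measured by digital plethysmometer at 0, 2 and 4 h. % inhibition = [1 − treated/control edema volume] × 100, n=6.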

Rattus norvegicus [5] = assay: Antipyretic activity in yeast-induced pyrexia albino rat model assessed as mean rectal temperature at 200 mg/kg, po administered 30 mins after 18 hrs of yeast challenge measured after 3 hrs postdosing (Rvb=38.9 degC); format: functional
Rattus norvegicus [6] = assay: Gastrointestinal toxicity in starved albino rat stress model assessed as ulcer index at 200 mg/kg, po after 7 hrs; format: organism-based; design: dose 200 mg/kg, route oral; settings: in vivo
In short: (§4)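 Albino rats of either sex, 170–250 g, six per group, starved 48 h with water ad libitum. Dosed orally as a suspension in 0.5% sodium CMC, test compounds at 200 mg/kg b.w. Killed 7 h later. Stomach opened along the greater curvature and everted. Ulcer index from lesion counts in five size classes, ranging from pinpoint to >4 mm diameter.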

[7] = Acute toxicity in po dosed albino mouse assessed as maximum tolerated dose; format: organism-based; settings: in vivo
In short: (§5)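 Albino mice of either sex (20–25 g), 12 groups of six, fasted 24 h with water available. Given oral doses rising through 10, 20, 100, 200, 1000 and 2000 mg/kg. Watched continuously for 3 h for behavioural, neurological and autonomic signs, then every 30 min for the next 3 h, then up to 24 h or until death. Guideline: OECD.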

Rattus norvegicus [8] = assay: Antipyretic activity in yeast-induced pyrexia albino rat model assessed as temperature index measured by sum of mean rectal temperature changes from 0 to 5 hrs at 200 mg/kg, po administered 30 mins after 18 hrs of yeast challenge (Rvb=39.2 degC); format: functional
Mus musculus [9] = assay: Acute toxicity in albino mouse assessed as mortality up to 2000 mg/kg, po after 24 hrs; format: organism-based; design: dose 2000 mg/kg, route oral; settings: in vivo; in short: as §5
Rattus norvegicus [10] = assay: Antiinflammatory activity in albino rat acute inflammatory model assessed as inhibition of carrageenan-induced paw edema at 200 mg/kg, po dosed 1 hr before carrageenan challenge measured after 2 hrs relative to control; format: functional; in short: as §3
Rattus norvegicus [11] = assay: Antipyretic activity in yeast-induced pyrexia albino rat model assessed as mean rectal temperature at 200 mg/kg, po administered 30 mins after 18 hrs of yeast challenge measured after 5 hrs postdosing (Rvb=38.2 degC); format: functional
Rattus norvegicus [12] = assay: Antipyretic activity in yeast-induced pyrexia albino rat model assessed as mean rectal temperature at 200 mg/kg, po administered 30 mins after 18 hrs of yeast challenge measured after 4 hrs postdosing (Rvb=38.7 degC); format: functional
Rattus norvegicus [13] = assay: Antipyretic activity in yeast-induced pyrexia albino rat model assessed as mean rectal temperature at 200 mg/kg, po administered 30 mins after 18 hrs of yeast challenge measured after 1 hr postdosing (Rvb=39.4 degC); format: functional
Mus musculus [14] = assay: Acute toxicity in albino mouse assessed as behavioral response up to 2000 mg/kg, po after 24 hrs; format: organism-based; design: dose 2000 mg/kg, route oral; settings: in vivo; in short: as §5
Rattus norvegicus [15] = assay: Antipyretic activity in yeast-induced pyrexia albino rat model assessed as temperature index measured by sum of mean rectal temperature changes from 0 to 5 hrs at 200 mg/kg, po administered 30 mins after 18 hrs of yeast challenge (Rvb=39.3 degC); format: functional
Rattus norvegicus [16] = assay: Antipyretic activity in yeast-induced pyrexia albino rat model assessed as temperature index measured by sum of mean rectal temperature changes from 0 to 5 hrs at 135 mg/kg, po administered 30 mins after 18 hrs of yeast challenge (Rvb=39.0 degC); format: functional
Rattus norvegicus [17] = assay: Antipyretic activity in yeast-induced pyrexia albino rat model assessed as mean rectal temperature at 135 mg/kg, po administered 30 mins after 18 hrs of yeast challenge measured after 3 hrs postdosing (Rvb=38.9 degC); format: functional
Rattus norvegicus [18] = assay: Antipyretic activity in yeast-induced pyrexia albino rat model assessed as mean rectal temperature at 135 mg/kg, po administered 30 mins after 18 hrs of yeast challenge measured after 2 hrs postdosing (Rvb=39.2 degC); format: functional
Rattus norvegicus [19] = assay: Antipyretic activity in yeast-induced pyrexia albino rat model assessed as mean rectal temperature at 135 mg/kg, po administered 30 mins after 18 hrs of yeast challenge measured after 4 hrs postdosing (Rvb=38.7 degC); format: functional
Rattus norvegicus [20] = assay: Antipyretic activity in yeast-induced pyrexia albino rat model assessed as mean rectal temperature at 135 mg/kg, po administered 30 mins after 18 hrs of yeast challenge measured after 1 hr postdosing (Rvb=39.4 degreeC); format: functional
Rattus norvegicus [21] = assay: Antipyretic activity in yeast-induced pyrexia albino rat model assessed as mean rectal temperature at 135 mg/kg, po administered 30 mins after 18 hrs of yeast challenge measured after 5 hrs postdosing (Rvb=38.2 degC); format: functional
Rattus norvegicus [22] = assay: Antiinflammatory activity in albino rat acute inflammatory model assessed as inhibition of carrageenan-induced paw edema at 13.5 mg/kg, po dosed 1 hr before carrageenan challenge measured after 2 hrs relative to control; format: functional; in short: as §3
Rattus norvegicus [23] = assay: Antiinflammatory activity in albino rat chronic arthritis model assessed as inhibition of Freund's adjuvant-induced paw edema at 13.5 mg/kg, po administered on day 16 to 19 post Freund's adjuvant challenge measured on day 19 relative to control; format: functional; in short: as §1
Rattus norvegicus [24] = assay: Antiinflammatory activity in albino rat acute inflammatory model assessed as inhibition of carrageenan-induced paw edema at 13.5 mg/kg, po dosed 1 hr before carrageenan challenge measured after 4 hrs relative to control; format: functional; in short: as §3
Rattus norvegicus [25] = assay: Antipyretic activity in yeast-induced pyrexia albino rat model assessed as temperature index measured by sum of mean rectal temperature changes from 0 to 5 hrs at 200 mg/kg, po administered 30 mins after 18 hrs of yeast challenge (Rvb=39.6 degC); format: functional
Rattus norvegicus [26] = assay: Gastrointestinal toxicity in starved po dosed albino rat stress model assessed as ulcer index after 7 hrs; format: organism-based; settings: in vivo; in short: as §4
Mus musculus [27] = assay: Analgesic activity in albino mouse assessed as protection against glacial acetic acid-induced writhing response at 30 mg/kg, po pretreated 0.5 hrs before glacial acetic acid challenge measured for 15 mins; format: functional; in short: as §2
Rattus norvegicus [28] = assay: Antipyretic activity in yeast-induced pyrexia albino rat model assessed as temperature index measured by sum of mean rectal temperature changes from 0 to 5 hrs at 200 mg/kg, po administered 30 mins after 18 hrs of yeast challenge (Rvb=39.4 degreeC); format: functional

| Structure (SMILES) | inhibition in vivo at 200 mg/kg (Rattus norvegicus [4]) [%] | MTD [7] [mg/kg] | Activity (Mus musculus [9]) | inhibition in vivo at 200 mg/kg (Rattus norvegicus [10]) [%] | Activity (Mus musculus [14]) | other results |
| --- | --- | --- | --- | --- | --- | --- |
| O=c1oc2ccccc2cc1C1=NN(c2ccccc2)[C@@H](c2ccc(Cl)cc2Cl)C1 | 67.5 | 2000 | Non-toxic | 56.7 | – | inhibition in vivo at 200 mg/kg (Rattus norvegicus [1]): 45.4%; Activity (Mus musculus [2]): 59%; Activity (Rattus norvegicus [3]): 38.6 °C; Activity (Rattus norvegicus [5]): 38.1 °C; UI (Rattus norvegicus [6]): 2.67; Activity (Rattus norvegicus [8]): -5.4 °C; Activity (Rattus norvegicus [11]): 37.2 °C; Activity (Rattus norvegicus [12]): 37.8 °C; Activity (Rattus norvegicus [13]): 38.9 °C |
| O=c1oc2ccccc2cc1C1=NN(c2ccccc2)[C@@H](c2ccccc2[N+](=O)[O-])C1 | 26.6 | – | Non-toxic | 24.7 | Toxic | – |
| O=c1oc2ccccc2cc1C1=NN(c2ccccc2)[C@@H](c2ccc(Cl)cc2)C1 | 64.7 | 2000 | Non-toxic | 39.2 | – | inhibition in vivo at 200 mg/kg (Rattus norvegicus [1]): 39.1%; Activity (Mus musculus [2]): 41%; Activity (Rattus norvegicus [3]): 38.9 °C; Activity (Rattus norvegicus [5]): 38.5 °C; UI (Rattus norvegicus [6]): 2.33; Activity (Rattus norvegicus [15]): -3.9 °C; Activity (Rattus norvegicus [11]): 38 °C; Activity (Rattus norvegicus [12]): 38.1 °C; Activity (Rattus norvegicus [13]): 39.1 °C |
| CC(=O)Nc1ccc(O)cc1 [ACETAMINOPHEN] | – | – | – | – | – | Activity (Rattus norvegicus [16]): -6.7 °C; Activity (Rattus norvegicus [17]): 37.6 °C; Activity (Rattus norvegicus [18]): 38 °C; Activity (Rattus norvegicus [19]): 37.3 °C; Activity (Rattus norvegicus [20]): 38.4 °C; Activity (Rattus norvegicus [21]): 37 °C |
| O=C(O)Cc1ccccc1Nc1c(Cl)cccc1Cl [DICLOFENAC] | – | – | – | – | – | inhibition in vivo at 13.5 mg/kg (Rattus norvegicus [22]): 63.7%; inhibition in vivo at 13.5 mg/kg (Rattus norvegicus [23]): 53%; inhibition in vivo at 13.5 mg/kg (Rattus norvegicus [24]): 78.7% |
| O=c1oc2ccccc2cc1C1=NN(c2ccccc2)[C@@H](c2ccccc2)C1 | 32.7 | 2000 | Non-toxic | 27.2 | – | – |
| COc1cccc([C@H]2CC(c3cc4ccccc4oc3=O)=NN2c2ccccc2)c1 | 61.5 | 2000 | Non-toxic | 38.3 | – | inhibition in vivo at 200 mg/kg (Rattus norvegicus [1]): 20.9%; Activity (Mus musculus [2]): 35%; Activity (Rattus norvegicus [3]): 38.8 °C; Activity (Rattus norvegicus [25]): -5.1 °C; Activity (Rattus norvegicus [5]): 38.6 °C; UI (Rattus norvegicus [6]): 2.12; Activity (Rattus norvegicus [11]): 37.9 °C; Activity (Rattus norvegicus [12]): 38.2 °C; Activity (Rattus norvegicus [13]): 39.4 °C |
| CN(C)c1ccc([C@H]2CC(c3cc4ccccc4oc3=O)=NN2c2ccccc2)cc1 | 40.1 | – | Non-toxic | 28.4 | Toxic | – |
| Cc1ccc([C@H]2CC(c3cc4ccccc4oc3=O)=NN2c2ccccc2)cc1 | 38 | – | Non-toxic | 30.1 | Toxic | – |
| O=c1oc2ccccc2cc1C1=NN(c2ccccc2)[C@@H](c2ccc(O)cc2)C1 | 34.6 | 2000 | Non-toxic | 28.8 | – | – |
| CC(=O)Oc1ccccc1C(=O)O [ASPIRIN] | – | – | – | – | – | UI (Rattus norvegicus [26]): 4.33; Activity (Mus musculus [27]): 67% |
| O=c1oc2ccccc2cc1C1=NN(c2ccccc2)[C@@H](/C=C/c2ccccc2)C1 | 42.5 | – | Non-toxic | 26.7 | Toxic | – |
| COc1ccc([C@H]2CC(c3cc4ccccc4oc3=O)=NN2c2ccccc2)cc1 | 36.2 | – | Non-toxic | 24.8 | Toxic | – |
| O=c1oc2ccccc2cc1C1=NN(c2ccccc2)[C@@H](c2cccc([N+](=O)[O-])c2)C1 | 31.2 | – | Non-toxic | 26.1 | Toxic | – |
| O=c1oc2ccccc2cc1C1=NN(c2ccccc2)[C@@H](c2ccc(F)cc2)C1 | 66.7 | 2000 | Non-toxic | 44.9 | – | inhibition in vivo at 200 mg/kg (Rattus norvegicus [1]): 40.5%; Activity (Mus musculus [2]): 55%; Activity (Rattus norvegicus [28]): -6.6 °C; Activity (Rattus norvegicus [3]): 38.3 °C; Activity (Rattus norvegicus [5]): 37.9 °C; UI (Rattus norvegicus [6]): 1.66; Activity (Rattus norvegicus [11]): 37.1 °C; Activity (Rattus norvegicus [12]): 37.7 °C; Activity (Rattus norvegicus [13]): 39.2 °C |
